KCNQ1 inh = inhibitors of human KCNQ1 channel, primary screen, cell-based, thallium flux, high-throughput. hit rate 1.3% among 310,000. B-score at 10 µM. CHO-K1 KCNQ1, FluxOR thallium flux fluorescence; stronger effect = higher value;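 active = compounds whose thallium flux B-score, printed positive for inhibition, exceeds three library SD while starting fluorescence stays within three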;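 also: channel opened by potassium depolarization with thallium stimulus after 20 min compound exposure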
KCNQ1 act = potentiators or activators of KCNQ1 channel, primary screen, cell-based, thallium flux, high-throughput; AID 2648, 2010; B-score at 10 µM; CHO-K1 KCNQ1, thallium flux FluxOR fluorescence; stronger effect = higher value; Potassium voltage-gated channel subfamily KQT member 1 (Homo sapiens), P51787; hit rate 0.35% among 310,000;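 active = fluorescence ratio B-score, a plate-corrected score, at least three library SD, with initial intensity B-score within 5 SD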
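Schedule – 37 °C overnight plating, 90-min dark dye load, 20-min compound pretreatment · System – stable KCNQ1 CHO-K1 line · Probe or stimulus – thallium- and potassium-containing depolarizing buffer · Measured by – kinetic FluxOR fluorescence, 10 s baseline plus 110 s post-stimulus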
KCNK9 inh = KCNK9 potassium channel inhibitors, primary screen, HEK293 cells, thallium flux; FluxOR thallium flux fluorescence; stronger effect = lower value; B-score at 10 µM; hit rate 1.2% among 310,000; AID 488922, 2010;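 active = ratio B-score over 3 SD below the library mean, with starting fluorescence within 5 SD of its mean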;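 also: negative B-score means less thallium flux so channel inhibition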
KCNK3 inh = human KCNK3 channel inhibitors, primary screen, CHO cells, FluxOR thallium flux, B-score. FluxOR fluorescence; stronger effect = lower value. hit rate 0.84% among 340,000. Potassium channel subfamily K member 3 (Homo sapiens), O14649. B-score at 10 µM;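 active = B-score under library mean minus 4 SD, starting fluorescence ratio at most library mean plus 5 SD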;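 also: more negative B-score means stronger inhibition of thallium flux through KCNK3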
Target sequence (O14649 whole entry, looked up): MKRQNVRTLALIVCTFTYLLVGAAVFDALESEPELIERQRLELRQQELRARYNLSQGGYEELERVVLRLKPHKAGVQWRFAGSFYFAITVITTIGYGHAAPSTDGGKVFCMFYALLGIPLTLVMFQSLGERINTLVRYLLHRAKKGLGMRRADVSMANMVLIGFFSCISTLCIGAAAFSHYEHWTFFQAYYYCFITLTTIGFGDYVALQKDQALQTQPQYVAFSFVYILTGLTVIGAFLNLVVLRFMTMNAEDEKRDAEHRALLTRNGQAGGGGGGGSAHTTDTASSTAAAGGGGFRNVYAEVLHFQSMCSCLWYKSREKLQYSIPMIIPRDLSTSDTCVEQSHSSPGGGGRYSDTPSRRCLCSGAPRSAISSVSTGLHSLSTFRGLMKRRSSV
hERG rescue = hERG rescue from dofetilide block, primary screen, cell-based, CHO-hERG, FluxOR thallium flux, dofetilide IC70; Voltage-gated inwardly rectifying potassium channel KCNH2 (Homo sapiens), Q12809; dofetilide IC70 present; activation (rescue from dofetilide block), less the hit threshold, % at 10 µM; hit rate 0.51% among 310,000; AID 1511, 2009;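 active = activation above the mean of controls blocked by dofetilide plus 5 SD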;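 also: thallium influx through hERG after potassium depolarization seen as dye fluorescence rise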
KCNK3 inh conf = retest of human KCNK3 channel inhibitors, confirmation, CHO cells, FluxOR thallium flux, triplicate | shares compounds with KCNK3 inh | FluxOR fluorescence; 0% buffer, 100% carvedilol maximal block | ratio percent of control, % at 10 µM | hit rate 99% among 2,400;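 active = ratio percent of control, averaged over triplicates, above buffer control mean plus 5 SD, cut at about 64% in these data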;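 also: ratio is the fluorescence rise from min to max over baseline after thallium stimulus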
KCNK3 uninduced = thallium flux inhibition in non-induced cells, primary screen, counter-screen for KCNK3 inhibitor project, cell-based, non-induced KCNK3 line, FluxOR thallium, triplicate; non-induced KCNK3 parental cells; stronger effect = lower value; shares compounds with KCNK3 inh; AID 651747, 2012; thallium flux ratio (lower = more inhibition) at 10 µM; hit rate 40% among 2,400;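 active = thallium flux ratio, averaged over three wells, more than 5 SD below the buffer control mean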;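 also: host cells are CHO cells without KCNK3 induction; ratio is peak minus trough fluorescence over baseline then normalized to buffer controls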
An asterisk follows results filed as active; i = inactive; · = no result shown. Shown are actives, neighbours in structure and some others; about 3.1% of the full set was active somewhere.

SMILES | KCNQ1 inh | KCNQ1 act | KCNK9 inh | KCNK3 inh | hERG rescue | KCNK3 inh conf | KCNK3 uninduced
CCc1ccc(NC(=O)CN(c2ccccc2)S(=O)(=O)N(C)C)cc1 | i | i | i | -10* | -4 | 103* | i
CCOC(=O)C1=C(c2ccccc2)NC(SCC(=O)Nc2cccc(C)c2)=C(C#N)C1c1ccco1 (centres undefined) | i | i | -6.7* | -8.7* | -7 | 113* | i
CCCCOc1ccc2ccccc2c1C=O | i | i | i | -15* | -4 | 129* | i
CC(C)c1ccc(NC(=S)Nc2cccc3ccccc23)cc1 | i | i | i | -8.9* | -8 | 105* | i
Cc1ccc(SCC(=O)N2c3ccccc3Sc3ccccc32)cc1 | i | i | i | -9.6* | -8 | 105* | 0.16*
COc1ccc(OC)c(C(=O)COC(=O)c2cc(C)oc2C)c1 | i | i | i | -10* | -14 | 119* | i
CN(C(=O)CCS(=O)(=O)c1cc2c(cc1Cl)NC(=O)CO2)C1CCCCC1 | i | i | i | i | -5 | · | ·
CC1CCCC(NC(=O)COC(=O)c2cc(S(=O)(=O)N3CCOCC3)ccc2F)C1C (centres undefined) | · | · | · | i | · | · | ·
Cc1nc(N2CCC(C)CC2)c2oc3ccccc3c2n1 | i | i | i | i | -11 | · | ·
Cc1ccccc1-n1c(=O)c2ccccc2n2nnnc12 | i | i | i | i | -8 | · | ·
O=C(Nc1ccc2[nH]ccc2c1)c1ccccc1 | i | i | i | i | -5 | · | ·
CCC(C)(C)C1CCC2(CC1)NC(=O)N(CC(=O)NCCc1c[nH]c3ccccc13)C2=O (centres undefined) | · | · | · | i | · | · | ·
Cc1cccc(OCCOC(=O)c2c(-c3ccccc3)noc2C)c1 | i | i | i | -13* | -7 | 108* | i
COc1ccccc1-c1cc(C(=O)N/N=C/c2cccs2)c2ccccc2n1 | i | i | i | -9.4* | -7 | 109* | i
O=C(C1=C(O)C(=O)N(CC2CCCO2)C1c1ccc(Cl)cc1Cl)c1ccco1 (centres undefined) | i | i | i | i | -4 | · | ·
O=C(/C(=N\Nc1ccc(Br)cc1)Sc1nnnn1-c1ccccc1)c1ccccc1 | i | i | i | i | -7 | · | ·
NN=C1c2ccccc2C(=O)C1C(=O)C(c1ccccc1)c1ccccc1 (centres undefined) | · | · | · | -14* | · | 138* | 0.097*
Nc1ccc2c3c(cccc13)C(=O)N(c1ccccc1)C2=O | i | i | i | i | -42 | · | ·
O=C(Nc1cccc(-c2nc3ccccc3[nH]2)c1)c1ccccn1 | i | i | -7.1* | -13* | -10 | 109* | i
COc1cccc(OCc2nc(-c3cccc([N+](=O)[O-])c3)no2)c1 | i | i | i | -10* | -7 | 99* | i
CN1c2ccccc2-c2nc3ccccc3n2C1c1ccccn1 (centres undefined) | i | i | i | -9.7* | -6 | 95* | i
CCOc1cc(/C=N/NS(=O)(=O)c2ccccc2)ccc1OS(=O)(=O)c1ccc(C)cc1 | i | i | i | -9.4* | -13 | 102* | i
O=C1NCC(Nc2ccccc2Cl)C(=O)N1 (centres undefined) | · | · | · | i | · | · | ·
O=C(c1ccc2c(c1)N(Cc1ccccc1)CCS2)N1CCCCC1 | i | i | i | -9.9* | -14 | 124* | 0.13*
Cc1cc(O)c(C(C)C)cc1NC(=O)Nc1cc(Cl)ccc1Cl | · | · | · | -12* | · | 114* | 0.16*
SMILES | KCNQ1 inh | KCNQ1 act | KCNK9 inh | KCNK3 inh | hERG rescue | KCNK3 inh conf | KCNK3 uninduced
Cc1c(Nc2scc(-c3ccccc3)[n+]2-c2ccccc2)c(=O)n(-c2ccccc2)n1C | i | i | i | i | -21 | · | ·
CCOc1ccc(S(=O)(=O)N2CCN=C2c2ccccc2)cc1 | i | i | i | i | -14 | · | ·
NCc1cc2c3c(c1)CCCN3CCC2 | i | i | i | i | 2 | · | ·
COc1cccc2cc(C(C)N(CCCN3CCOCC3)C(=S)Nc3ccc(C)c(C)c3)oc12 (centres undefined) | i | i | i | -9.3* | -14 | 89* | i
Cc1nc(N2CCN(c3ccccn3)CC2)c2c(C)c(C(=O)N3CCN(c4cccc(Cl)c4)CC3)sc2n1 | i | i | i | -9.4* | -25 | 97* | i
Cc1c(Cl)cccc1NC(=S)NCC1COc2ccccc2O1 (centres undefined) | i | i | i | -8.9* | -9 | 125* | 0.14*
CC(C(=O)NCc1ccccc1Cl)N1C(=O)c2ccccc2C1=O (centres undefined) | i | i | i | i | -8 | · | ·
CCOC(=O)/C(C#N)=C/c1cc2ccccc2nc1N1CCCCC1 | 12* | i | -7.3* | -9.5* | -9 | 0 | i
Cc1ccccc1CN(C)Cc1cc(=O)oc2c(C)c(C)ccc12 | 9* | i | i | -11* | -21 | 118* | 0.14*
C[C@H](CO)N1C[C@H](C)[C@@H](CN(C)C(=O)NC2CCCCC2)Oc2ccc(NC(=O)C3CCCCC3)cc2C1=O | · | · | · | i | · | · | ·
Cc1ccc(Cl)cc1S(=O)(=O)N1CCC(C(=O)NC2CCN(Cc3ccccc3)CC2)CC1 | i | i | i | i | -13 | · | ·
CSCC(=O)N1CCCC(N2CCN(c3cccc(C(F)(F)F)c3)CC2)C1 (centres undefined) | i | i | i | i | -3 | · | ·
Cc1ccc(CCS(=O)(=O)c2ccc(C(C)(C)C)cc2)cn1 | i | i | i | i | -11 | · | ·
CCOc1ccc(NC(=O)C2CCN(S(C)(=O)=O)CC2)cc1 | i | i | i | -9.3* | -5 | 97* | i
O=[N+]([O-])c1cc(CN2CCCC2)c2cccnc2c1O | · | · | · | i | · | · | ·
Cc1ccc(C(=O)O)cc1N1C(=O)c2cccc3c([N+](=O)[O-])ccc(c23)C1=O | i | i | i | i | -21 | · | ·
CC(=O)N1CCN(S(=O)(=O)c2cccc(C(=O)N(C)Cc3ccc(C)o3)c2)CC1 | · | · | · | i | · | · | ·
Cc1onc(-c2ccc(Cl)cc2Cl)c1-c1csc(COc2ccccc2)n1 | i | i | i | -9.6* | -4 | 101* | 0.15*
